Measured values gathered from unrelated publications.
Protocols differ between the studies behind these lines.
BRD7: Bromodomain-containing protein 7 (BRD7, Homo sapiens, UniProt Q9NPI1)
PBK: Lymphokine-activated killer T-cell-originated protein kinase (PBK, Homo sapiens, UniProt Q96KB5)
SIRT6: NAD-dependent protein deacylase sirtuin-6 (SIRT6, Homo sapiens, UniProt Q8N6T7)
VRK1: Serine/threonine-protein kinase VRK1 (VRK1, Homo sapiens, UniProt Q99986)
MAPK6: Mitogen-activated protein kinase 6 (MAPK6, Homo sapiens, UniProt Q16659)

Cc1cnc(NC2CCOCC2)nc1-n1cnc(C(=O)NC(CN)c2cc(F)cc(Cl)c2)c1 (centres unmarked)  remaining activity (Angiopoietin-1 receptor (TEK, Homo sapiens, UniProt Q02763, R849W); enzyme activity; inhibitor; radiometric; 1 µM): 100%
NS(=O)(=O)c1ccc(Nc2nc(-c3ccc(F)cc3)c3ccccc3n2)cc1  remaining binding (BRD7; binding; competition with immobilised ligand; 1 µM): 76%
COc1cc(Cl)c(C(=O)N[C@@H](CN[C@H]2CC[C@@H](N)CC2)Cc2ccc(C#N)cc2)cc1-c1ccc(CN[C@H](C)c2ccc(C)cc2)o1  remaining activity ([Pyruvate dehydrogenase (acetyl-transferring)] kinase isozyme 4, mitochondrial (PDK4, Homo sapiens, UniProt Q16654); enzyme activity; inhibitor; 1 µM): 103%
Cn1c2c(Cl)c(Cl)ccc2c2cc[nH]c(=O)c21  ΔTm (PBK; thermal stability; DSF; 10 µM): -0.6 °C
CNC(=O)c1ccc(C(=O)NOCc2ccc(C(F)(F)F)cc2)cc1  inhibition (SIRT6; enzyme activity; inhibitor; fluorescence; 100 µM): 35.3%
CCCOc1ccc(OC)c(F)c1C(=O)c1ccc(C(=O)N[C@@H]2CNC[C@H]2NC(=O)c2ccc3[nH]ncc3c2)cc1  remaining activity (Angiopoietin-1 receptor (TEK, Homo sapiens, UniProt Q02763, Y897S); enzyme activity; inhibitor; 10 µM): 47%
NC(=O)c1ccc(C(=O)NOCc2ccc(Sc3ccc(N)cc3)c(C(F)(F)F)c2)cc1  inhibition (SIRT6; enzyme activity; inhibitor; fluorescence; 100 µM): 97.3%
Nc1nonc1-n1cc(C(=O)N/N=C/c2ccccc2C(=O)O)nn1  remaining activity (SIRT6; enzyme activity; inhibitor; fluorescence; 100 µM): 84.2%
CCC1(CC)NC(=O)c2c(c3ccc(Cl)c(Cl)c3n2C)C1C#N (centres unmarked)  ΔTm (VRK1; thermal stability; DSF; 10 µM): 0 °C
Nc1nonc1-n1cc(C(=O)N/N=C/c2ccc(O)cc2)nn1  remaining activity (SIRT6; enzyme activity; inhibitor; fluorescence; 100 µM): 34.5%
Cc1ccc(C(=O)Nc2ccc(CN3CCN(C)CC3)c(C(F)(F)F)c2)cc1C#Cc1cnc2cccnn12  remaining activity (MAPK6; enzyme activity; inhibitor; 23.5 nM): 100%
Nc1ncnc2occ(-c3ccc(NC(=O)Nc4cc(C(F)(F)F)ccc4F)cc3)c12  remaining signal (MAPK6; cell-free assay; inhibitor; 20 µM): 100%
Nc1nonc1-n1cc(C(=O)N/N=C/c2ccc([N+](=O)[O-])cc2O)nn1  remaining activity (SIRT6; enzyme activity; inhibitor; fluorescence; 100 µM): 20.6%
Cn1c2c(c3ccc(Cl)c(Cl)c31)C(C#N)C(C)(C)NC2=O (centres unmarked)  ΔTm (PBK; thermal stability; DSF; 10 µM): -0.6 °C
C[S+]([O-])c1ccc(-c2nc(-c3ccncc3)c(-c3ccc(F)cc3)[nH]2)cc1 (centres unmarked)  ΔTm (BRD7; thermal stability; DSF; 10 µM): 0.34 °C
Cc1cccc(Sc2ccc(CONC(=O)c3ccc(C(N)=O)cc3)cc2C(F)(F)F)c1  inhibition (SIRT6; enzyme activity; inhibitor; fluorescence; 100 µM): 100%
O=C(Nc1ccc(S(=O)(=O)N2CCC(Cl)CC2)cc1)c1ccc([N+](=O)[O-])o1  inhibition (Voltage-dependent L-type calcium channel subunit alpha-1C (Cacna1c, Rattus norvegicus, UniProt P22002); cell-free assay; 10 µM): 6%
NCCc1ccc(C(=O)NOCc2ccc(C(F)(F)F)cc2)cc1  inhibition (SIRT6; enzyme activity; inhibitor; fluorescence; 100 µM): 88.4%
Cn1c2c(c3ccc(Cl)c(Cl)c31)C(C#N)C1(CCNCC1)NC2=O (racemic)  ΔTm (PBK; thermal stability; DSF; 10 µM): -0.9 °C
NC(=O)c1ccc(C(=O)NOCc2ccc(Sc3ccc(F)cc3)c(C(F)(F)F)c2)cc1  inhibition (SIRT6; enzyme activity; inhibitor; fluorescence; 100 µM): 90.2%
Nc1nonc1-n1cc(C(=O)N/N=C/c2ccc(O)c(O)c2O)nn1  remaining activity (SIRT6; enzyme activity; inhibitor; fluorescence; 100 µM): 51.3%
CC(N)c1ccc(C(=O)NOCc2ccc(C(F)(F)F)cc2)cc1 (centres unmarked)  inhibition (SIRT6; enzyme activity; inhibitor; fluorescence; 100 µM): 89.2%
Cn1c2c(Cl)c(Cl)ccc2c2cc(N)[nH]c(=O)c21  ΔTm (VRK1; thermal stability; DSF; 10 µM): 1.3 °C
Nc1nonc1-n1cc(C(=O)N/N=C/c2cccc([N+](=O)[O-])c2O)nn1  remaining activity (SIRT6; enzyme activity; inhibitor; fluorescence; 100 µM): 41.4%
Cn1c2c(c3ccc(Cl)c(Cl)c31)C(C#N)C1(CCOCC1)NC2=O (centres unmarked)  ΔTm (PBK; thermal stability; DSF; 10 µM): -0.4 °C
COC(=O)c1ccc(O)c(/C=N/NC(=O)c2cn(-c3nonc3N)nn2)c1  remaining activity (SIRT6; enzyme activity; inhibitor; fluorescence; 100 µM): 99.6%
CCN1CCC2(CC1)NC(=O)c1c(c3ccc(Cl)c(Cl)c3n1C)C2C#N (racemic)  ΔTm (VRK1; thermal stability; DSF; 10 µM): -0.4 °C
Nc1nonc1-n1cc(C(=O)N/N=C/c2ccccc2)nn1  remaining activity (SIRT6; enzyme activity; inhibitor; fluorescence; 100 µM): 38.9%
NC(=O)c1ccc(C(=O)NOCc2cccc(Br)c2)cc1  inhibition (SIRT6; enzyme activity; inhibitor; fluorescence; 100 µM): 82.3%
Nc1nonc1-n1cc(C(=O)N/N=C/c2ccc(C(F)(F)F)cc2C(F)(F)F)nn1  remaining activity (SIRT6; enzyme activity; inhibitor; fluorescence; 100 µM): 32.5%
NC(=O)c1ccc(C(=O)NOCc2cc(Cl)cc(Cl)c2)cc1  inhibition (SIRT6; enzyme activity; inhibitor; fluorescence; 100 µM): 88.2%
Cn1c2c(c3ccc(Cl)c(Cl)c31)C(C#N)C1(CCCC1)NC2=O (centres unmarked)  ΔTm (VRK1; thermal stability; DSF; 10 µM): 0 °C
